TRPC4 agonist: TRPC4 (mouse) channel activation; 310,000 compounds, 0.49% hits; AID 2237; Q9QUQ5; HEK293 TRPC4beta/mu-opioid, Fluo4 calcium fluorescence; active compounds read high; B-score at 10 µM;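 active means B-score above 5 SD of library B-scores, and initial fluorescence ratio not above library mean plus 5 SD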;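 further: positive B-score marks a calcium rise read as TRPC4 activation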
Target sequence (Q9QUQ5 whole entry, looked up): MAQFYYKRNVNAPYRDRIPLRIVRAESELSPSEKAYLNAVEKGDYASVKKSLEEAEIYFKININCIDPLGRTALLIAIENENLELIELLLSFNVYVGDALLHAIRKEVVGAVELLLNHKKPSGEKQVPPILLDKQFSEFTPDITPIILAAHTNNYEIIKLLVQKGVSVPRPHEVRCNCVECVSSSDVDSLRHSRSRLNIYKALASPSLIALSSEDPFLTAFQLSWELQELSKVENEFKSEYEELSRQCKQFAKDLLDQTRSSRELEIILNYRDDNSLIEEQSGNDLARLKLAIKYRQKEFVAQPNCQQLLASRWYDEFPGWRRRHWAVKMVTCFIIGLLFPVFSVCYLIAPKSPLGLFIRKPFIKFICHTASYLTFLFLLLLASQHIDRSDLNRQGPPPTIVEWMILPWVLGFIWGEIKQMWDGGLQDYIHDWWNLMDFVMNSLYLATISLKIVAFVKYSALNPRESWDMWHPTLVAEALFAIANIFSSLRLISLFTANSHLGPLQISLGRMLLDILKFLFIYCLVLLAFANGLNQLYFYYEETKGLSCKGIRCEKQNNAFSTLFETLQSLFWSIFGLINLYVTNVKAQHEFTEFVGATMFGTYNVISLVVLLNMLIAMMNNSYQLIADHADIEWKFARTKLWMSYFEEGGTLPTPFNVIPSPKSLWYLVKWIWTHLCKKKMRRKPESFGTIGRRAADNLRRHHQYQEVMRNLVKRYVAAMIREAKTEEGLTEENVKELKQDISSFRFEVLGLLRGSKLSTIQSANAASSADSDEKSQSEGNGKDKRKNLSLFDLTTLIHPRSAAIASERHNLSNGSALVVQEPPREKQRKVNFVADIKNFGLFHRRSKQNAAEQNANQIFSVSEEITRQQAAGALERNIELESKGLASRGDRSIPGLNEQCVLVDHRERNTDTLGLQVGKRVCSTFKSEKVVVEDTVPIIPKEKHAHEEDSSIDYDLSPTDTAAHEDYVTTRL
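Material: HEK293 stable line with TRPC4beta plus mu-opioid receptor; technique: Fluo4 calcium-sensitive dye fluorescence, kinetic, 1 Hz baseline; timing: Fluo4 dye loading 45 min at room temperature, 110 s recording; controls: assay buffer as low control, maximal DAMGO as high control; read-out: integrated baseline-normalised fluorescence ratio, converted to per-well B score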
TRPC6 inhibitor: blocks the mouse TRPC6 cation channel; HEK293-TRPC6, membrane potential dye, ACh-evoked depolarization; active compounds read low; 310,000 compounds, 1.1% hits; B-score at 10 µM;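 active means B-score under library mean minus 3 SD, initial fluorescence not abnormally high, positive integrated signal ratio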;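 further: B-score derived from integrated fluorescence ratio over the kinetic read; more negative B-score means stronger inhibition of depolarization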
TRPC4 block: inhibitors of mouse TRPC4 channel; HEK293 TRPC4beta/mu-opioid, DAMGO-evoked Fluo4 calcium flux; active compounds read low; B-score at 10 µM; 300,000 compounds, 0.39% hits; AID 2247;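 active means B-score over 3 SD under the library average, no early fluorescence shift, positive overall ratio signal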
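Material: HEK293 cells with stable TRPC4beta plus mu-opioid receptor expression; probe or stimulus: DAMGO in two steps, submaximal then maximal; technique: Fluo4 calcium fluorescence by kinetic imaging, 5 s 1 Hz baseline; measure: integrated fluorescence ratio relative to baseline, converted to per-well B score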
TRPC4 PAM: allosteric potentiators of mouse TRPC4 channel | Q9QUQ5 | HEK293 TRPC4beta/mu-opioid, DAMGO EC20, Fluo-4 Ca2+ flux; active compounds read high | B-score at 10 µM | 310,000 compounds, 0.42% hits;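 active means B-score of calcium response area above 5 SD of library B-scores, with initial fluorescence ratio within 5 SD of library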;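 further: B-score of integrated fluorescence ratio over time as area under calcium response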
TRPC6 act: mouse TRPC6 channel activation | HEK293-TRPC6 membrane potential dye fluorescence; active compounds read high | Q61143 | B-score at 10 µM | 310,000 compounds, 0.13% hits | AID 2550;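 active means B-score of the integrated fluorescence ratio above library mean plus 3 SD, and starting fluorescence ratio within library mean plus 5 SD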;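 further: higher score means more depolarization so channel activation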
TRPC4 spec 2: second selectivity test of TRPC6 inhibitors: effect on mouse TRPC4; shares compounds with TRPC6 inhibitor; HEK293 TRPC4/MOR, membrane potential dye fluorescence; channel activated by saturating DAMGO dose; 920 compounds, 42% hits; inhibition, % at 10 µM;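 active means compounds whose fluorescence signal differed from control wells by over 3 SD, either direction, in both duplicate plates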
TRPC4 spec: mouse TRPC4 off-target activity of TRPC6 inhibitors | HEK293 TRPC4/mu-opioid, membrane potential fluorescence | activity change, negative = inhibition, % at 10 µM | 920 compounds, 61% hits | shares compounds with TRPC6 inhibitor;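 active means rise or fall in signal beyond 3 SD of buffer-only wells in both replicate plates, either sign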;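 further: integrated kinetic ratio of fluorescence range over baseline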
HEK293 MPD ctr 2-1: second check of TRPC6 inhibitor effects in parental HEK293 cells | shares compounds with TRPC6 inhibitor | parental HEK293 membrane potential dye fluorescence; maximal acetylcholine challenge after compound addition | signal change vs control, % at 10 µM | 920 compounds, 31% hits | AID 2779;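 active means membrane potential signal moving either way by over 3 SD of the maximum-effect control, in both duplicate plates, meaning non-specific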
HEK293 MPD ctr-1: counter-screen for TRPC6 inhibitors: effect in parental HEK293 cells; shares compounds with TRPC6 inhibitor; parental HEK293 membrane potential dye fluorescence; membrane potential signal change, % at 10 µM; 920 compounds, 60% hits;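 active means membrane potential signal shifting up or down by more than 3 SD of buffer-only wells, on both duplicate plates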
HEK293 MPD ctr-2: counter-screen for TRPC6 modulators: effect in parental HEK293 cells; shares compounds with TRPC6 inhibitor; membrane potential dye fluorescence; membrane potential signal change, % at 10 µM; 2,400 compounds, 51% hits;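 active means membrane potential signal moves up or down beyond 5 SD from buffer-only wells, on both duplicate plates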
HEK293 MPD ctr 2-2: parental HEK293 nonspecific activity of TRPC6 modulators, second screen | shares compounds with TRPC6 inhibitor | membrane potential dye fluorescence; after compound, maximal acetylcholine stimulation | inhibition, % at 10 µM | 2,400 compounds, 14% hits | AID 488926;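 active means membrane potential signal drops by more than 5 SD from the mean control signal, in both duplicate plates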;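 further: plate controls were acetylcholine ECmax control wells for no effect and buffer only wells for full effect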
TRPC4/MOR mod: mouse TRPC4 off-target activity of TRPC6 modulators; shares compounds with TRPC6 inhibitor; HEK293 TRPC4/mu-opioid, membrane potential fluorescence; percent change from control (negative = decrease, positive = increase), % at 10 µM; 2,400 compounds, 69% hits;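 active means membrane potential signal moved up or down beyond 5 SD of buffer control wells, in both duplicate plates, actives on both sides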;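 further: plate controls were assay buffer wells for no effect and DAMGO maximal-effect wells for full effect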
TRPC4/MOR inh 2: mouse TRPC4 off-target activity of TRPC6 modulators, second screen; inhibition, % at 10 µM; 2,400 compounds, 55% hits; shares compounds with TRPC6 inhibitor; HEK293 TRPC4/mu-opioid, membrane potential dye fluorescence; stimulated with maximal-effect DAMGO; AID 488928;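 active means drop in membrane potential signal beyond 5 SD of the control wells in both duplicate plates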;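 further: TRPC4 counter screen for TRPC6 hits run under conditions tuned for TRPC6 not TRPC4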
TRPC6 inh conf: mouse TRPC6 inhibitor confirmation | inhibition, % at 10 µM | HEK293-TRPC6, membrane potential dye, ACh-evoked depolarization | shares compounds with TRPC6 inhibitor | 3,300 compounds, 43% hits;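 active means fluorescence ratio falls more than 5 SD below the full-stimulation control mean, in both duplicate runs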;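 further: integrated fluorescence ratio of peak minus minimum over baseline after agonist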
TRPC6 act confirm: mouse TRPC6 activator confirmation. activation, % at 10 µM. AID 488961. HEK293-TRPC6 membrane potential dye fluorescence, FDSS. 2,800 compounds, 11% hits. shares compounds with TRPC6 inhibitor;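 active means ratio signal rise beyond 5 SD above unstimulated control wells' mean, seen in both duplicate runs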;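 further: plate controls were buffer EC0 wells for no effect and acetylcholine ECmax response for full effect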
* hit, by the source's call; i = inactive; . = no result given; + = active, no number. Hits are enriched below; roughly 2.3% of the tested compounds scored in any of these assays.

SMILES | TRPC4 agonist | TRPC6 inhibitor | TRPC4 block | TRPC4 PAM | TRPC6 act | HEK293 MPD ctr-2 | HEK293 MPD ctr 2-2 | TRPC4/MOR mod | TRPC4/MOR inh 2 | TRPC6 inh conf | TRPC6 act confirm | others
N#CNc1nc(O)cc(=O)[nH]1 | i | i | i | i | i | . | . | . | . | . | .
CCOC(=O)c1cnc2c(ccc3ccccc32)c1NCCCN(C)C | i | -6.4* | i | i | i | i | 70%* | i | 56%* | 48%* | i
COc1cc(NC(=O)c2cccc(C)c2)ccc1NC(=O)c1cc2ccccc2o1 | i | i | i | i | i | . | . | . | . | . | .
CCOc1ccc(CN(C)C(=O)c2ccc3ccccc3n2)cc1 | i | -5.8* | i | i | i | i | i | i | i | i | i
COc1ccc(-c2coc3cc(O)cc(O)c3c2=O)cc1 | i | i | i | i | i | . | . | . | . | . | .
CCC(O)CNc1nc(SC)nc2sc3c(c12)CCN(C)C3 (stereo not drawn) | i | -7.2* | i | i | i | -167%* | i | -39%* | 36%* | i | i
O=C1/C(=C\c2cc(Cl)c(O)c(Cl)c2)SC(=S)N1Cc1ccccc1 | 97* | i | i | 35* | 152* | + | i | 538%* | i | i | 594%*
Cc1cc(NC(=O)Nc2cccc(Cl)c2)n(-c2ccccc2)n1 | i | i | i | i | i | . | . | . | . | . | .
COc1ccc2c(c1)c(/C=N/Nc1nc3ccccc3[nH]1)c(C)n2C | i | -8.2* | i | i | i | -122%* | i | -36%* | 75%* | 38%* | i
COCCn1ccc2c(OCC(=O)NCCc3ccc(OC)c(OC)c3)cccc2c1=O | i | i | i | i | i | . | . | . | . | . | .
Cn1cnc([N+](=O)[O-])c1N=C(N)N | i | i | i | i | i | . | . | . | . | . | .
Cc1cc(=O)c2ccc(C(F)(F)F)cc2[nH]1 | i | i | i | i | i | . | . | . | . | . | .
Cc1ccc(NC(=O)c2ccc(NS(=O)(=O)c3cccc4cccnc34)cc2)cc1 | i | i | i | i | i | . | . | . | . | . | .
COc1ccc(-c2csc(N(CCCN(C)C)C(=O)c3ccccc3C)n2)cc1 | i | -8.9* | i | i | i | . | . | . | . | 62%* | i | TRPC4 spec 2=43%*;TRPC4 spec=i;HEK293 MPD ctr 2-1=i;HEK293 MPD ctr-1=i
CS(=O)(=O)N(CC(=O)Nc1ccc2c(c1)OCCO2)Cc1ccc(Cl)cc1 | i | i | i | i | i | . | . | . | . | . | .
CS(=O)(=O)c1ccccc1-c1nnc(NC(=O)c2ccc(S(=O)(=O)N3CCCC3)cc2)o1 | i | i | i | i | i | . | . | . | . | . | .
COc1cc(OC)c(C(=O)N(CCc2ccccc2)Cc2ccccc2)cc1OC | i | -6.9* | i | i | i | . | . | . | . | i | i | TRPC4 spec 2=i;TRPC4 spec=15%*;HEK293 MPD ctr 2-1=i;HEK293 MPD ctr-1=9.0%*
NC(N)=Nc1nc(-c2ccccc2)c2ccccc2n1 | i | -5.4* | i | i | i | -174%* | i | -30%* | 33%* | i | i
Cc1ccccc1Cn1ccc(NC(=O)c2cnn3cccnc23)n1 | i | i | i | i | i | . | . | . | . | . | .
COc1ccc(-c2cn3cccc(C)c3n2)cc1F | i | -8* | i | i | i | . | . | . | . | i | i | TRPC4 spec 2=i;TRPC4 spec=i;HEK293 MPD ctr 2-1=4.5%*;HEK293 MPD ctr-1=-198%*
Cn1c(N2CCN(C(=O)NCc3ccccc3)CC2)nc2ccccc21 | i | i | i | i | i | . | . | . | . | . | .
O=C(NCc1ccccc1)C1CCCN(C(=O)NCc2ccccc2)C1 (stereo not drawn) | i | i | i | i | i | . | . | . | . | . | .
O=C(Nc1ccc(Cl)cc1Cl)c1ccc2c(=O)n3c(nc2c1)CCC3 | 59* | -5.1* | i | i | i | 276%* | 114%* | 34%* | i | i | .
COc1cccc(CN2CCN(C(=O)c3cccc4ccccc34)CC2)c1 | i | i | i | i | 12* | i | i | 10%* | i | i | 33%*
CCCC(=O)N/C(N)=N/c1nc(C)c2cc(C)ccc2n1 | i | i | i | i | i | . | . | . | . | . | .
SMILES | TRPC4 agonist | TRPC6 inhibitor | TRPC4 block | TRPC4 PAM | TRPC6 act | HEK293 MPD ctr-2 | HEK293 MPD ctr 2-2 | TRPC4/MOR mod | TRPC4/MOR inh 2 | TRPC6 inh conf | TRPC6 act confirm | others
CNC(=O)Cn1c(C)cc(=O)c2cccc(C)c21 | i | -6.2* | i | i | i | -398%* | i | -54%* | 30%* | i | i
COc1ccc(C2Nc3ccc(Br)cc3C(c3ccccc3)N2CC(=O)O)cc1 (stereo not drawn) | i | i | i | i | i | . | . | . | . | . | .
Cn1c(/C=N/Nc2nc3ccccc3[nH]2)nc2ccccc21 | i | -9.7* | i | i | i | i | i | -10%* | i | i | i
CN1CCN(/N=C/c2nc(-c3cccc([N+](=O)[O-])c3)n3ccccc23)CC1 | i | -5.2* | i | i | i | -165%* | i | -30%* | 46%* | 51%* | i
CCCCn1c(N)c(N(CC(C)C)C(=O)CSCc2c(C)noc2C)c(=O)[nH]c1=O | i | i | i | i | i | . | . | . | . | . | .
CN(C)CCc1cc2c(c3c1ccc1ccccc13)OCO2 | i | -5.2* | i | i | i | i | i | -10%* | 47%* | i | i

Compound activity (PubChem)
